Measured values reported in ChEMBL document CHEMBL3525967, “In vitro glucuronidation of the antibacterial triclocarban and its oxidative metabolites” (Drug Metab Dispos, 2012).

What was measured:
[1] = Drug metabolism in cynomolgus monkey liver microsomes assessed as N-glucuronide-triclocarban formation incubated for 5 mins prior to UDPGA addition measured after 5 to 30 mins by LC-UV analysis; assay type: ADME, Macaca fascicularis
Procedure, shortened: (§1)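 Microsomes or UGT Supersomes (5 µg protein) were held 15 min on ice with alamethicin in 100 mM potassium phosphate pH 7.4. TCC was added at 10 µM (2% DMSO) with 10 mM MgCl2 and 10 mM saccharolactone, pre-warmed 5 min at 37 °C, then started with UDPGA. Samples at 5, 10, 15 and 30 min were quenched in ACN. Product was read by LC-UV at 265 nm; rate came from regression over time, three incubations.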

[2] = tested on: Liver microsome; assay: Drug metabolism in human liver microsomes assessed as N'-glucuronide-triclocarban formation incubated for 5 mins prior to UDPGA addition measured after 30 mins by LC-UV-ESI-MS/MS analysis; assay type: ADME; conditions: 0.5 h
Procedure, shortened: (§2)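 Pooled human kidney or liver microsomes (liver: 25 mixed-gender donors), 5 µg protein, in 200 µL 100 mM potassium phosphate pH 7.4. Alamethicin pre-treated on ice 15 min. Final 10 µM TCC (2% DMSO), with 10 mM MgCl2 and 10 mM saccharolactone, preincubated 5 min at 37 °C. Started with UDPGA (20 mM stock). Sampled at 5, 10, 15 and 30 min into ACN containing 1 µM DCC internal standard.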

[3] = Drug metabolism in human kidney microsomes assessed as N-glucuronide-triclocarban formation incubated for 5 mins prior to UDPGA addition measured after 5 to 30 mins by LC-UV analysis; assay type: ADME; procedure, shortened: as §2
[4] = molecular target: T1, UDP-glucuronosyltransferase 1A10 (Homo sapiens, UniProt Q9HAW8); assay: Drug metabolism assessed as human UGT1A10-mediated N-glucuronide-triclocarban formation expressed in baculovirus infected insect sf9 cells incubated for 5 mins prior to UDPGA addition measured after 5 to 30 mins by LC-UV analysis; assay type: ADME; procedure, shortened: as §1
T1 sequence (Q9HAW8 whole entry): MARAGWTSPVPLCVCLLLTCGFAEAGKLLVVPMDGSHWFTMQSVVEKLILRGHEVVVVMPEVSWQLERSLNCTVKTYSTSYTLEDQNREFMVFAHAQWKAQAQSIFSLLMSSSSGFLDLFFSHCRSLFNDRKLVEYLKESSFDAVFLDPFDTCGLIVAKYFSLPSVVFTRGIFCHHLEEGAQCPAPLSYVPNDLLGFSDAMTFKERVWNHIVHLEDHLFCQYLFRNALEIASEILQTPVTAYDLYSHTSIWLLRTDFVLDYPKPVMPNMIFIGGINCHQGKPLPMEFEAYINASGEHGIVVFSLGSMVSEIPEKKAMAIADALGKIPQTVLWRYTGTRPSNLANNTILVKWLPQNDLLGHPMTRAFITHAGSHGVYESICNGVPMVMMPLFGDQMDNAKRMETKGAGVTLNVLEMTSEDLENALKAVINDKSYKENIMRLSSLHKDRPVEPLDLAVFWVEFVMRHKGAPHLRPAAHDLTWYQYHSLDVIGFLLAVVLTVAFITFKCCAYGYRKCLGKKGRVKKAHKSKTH

[5] = tested on: Liver microsome; assay: Drug metabolism in human liver microsomes assessed as N'-glucuronide-triclocarban formation incubated for 5 mins prior to UDPGA addition measured after 5 to 30 mins by LC-UV analysis; assay type: ADME; procedure, shortened: as §2
[6] = Drug metabolism in cynomolgus monkey liver microsomes assessed as N'-glucuronide-triclocarban formation incubated for 5 mins prior to UDPGA addition measured after 5 to 30 mins by LC-UV analysis; assay type: ADME, Macaca fascicularis; procedure, shortened: as §1
[7] = molecular target: T2, UDP-glucuronosyltransferase 1A9 (Homo sapiens, UniProt O60656); assay: Drug metabolism assessed as human UGT1A9-mediated N'-glucuronide-triclocarban formation expressed in baculovirus infected insect sf9 cells incubated for 5 mins prior to UDPGA addition measured after 5 to 30 mins by LC-UV analysis; assay type: ADME; procedure, shortened: as §1
T2 sequence (O60656 whole entry): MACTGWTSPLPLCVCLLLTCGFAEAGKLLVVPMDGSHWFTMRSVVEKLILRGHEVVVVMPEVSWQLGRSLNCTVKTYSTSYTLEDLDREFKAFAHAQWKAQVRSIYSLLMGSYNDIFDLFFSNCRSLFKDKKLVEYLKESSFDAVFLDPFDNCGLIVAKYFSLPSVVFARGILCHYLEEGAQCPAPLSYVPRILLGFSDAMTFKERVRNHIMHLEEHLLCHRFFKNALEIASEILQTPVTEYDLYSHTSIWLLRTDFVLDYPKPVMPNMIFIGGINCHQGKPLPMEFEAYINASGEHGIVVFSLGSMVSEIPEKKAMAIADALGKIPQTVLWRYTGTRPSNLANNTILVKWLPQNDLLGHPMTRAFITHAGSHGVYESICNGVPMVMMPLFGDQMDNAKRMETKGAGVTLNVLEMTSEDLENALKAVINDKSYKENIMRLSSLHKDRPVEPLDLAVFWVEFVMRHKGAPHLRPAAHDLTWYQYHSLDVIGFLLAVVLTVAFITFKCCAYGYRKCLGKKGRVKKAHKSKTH

[8] = molecular target: T3, UDP-glucuronosyltransferase 2B4 (Homo sapiens, UniProt P06133); assay: Drug metabolism assessed as human UGT2B4-mediated N'-glucuronide-triclocarban formation expressed in baculovirus infected insect sf9 cells incubated for 5 mins prior to UDPGA addition measured after 5 to 30 mins by LC-UV analysis; assay type: ADME; procedure, shortened: as §1
T3 sequence (P06133 whole entry): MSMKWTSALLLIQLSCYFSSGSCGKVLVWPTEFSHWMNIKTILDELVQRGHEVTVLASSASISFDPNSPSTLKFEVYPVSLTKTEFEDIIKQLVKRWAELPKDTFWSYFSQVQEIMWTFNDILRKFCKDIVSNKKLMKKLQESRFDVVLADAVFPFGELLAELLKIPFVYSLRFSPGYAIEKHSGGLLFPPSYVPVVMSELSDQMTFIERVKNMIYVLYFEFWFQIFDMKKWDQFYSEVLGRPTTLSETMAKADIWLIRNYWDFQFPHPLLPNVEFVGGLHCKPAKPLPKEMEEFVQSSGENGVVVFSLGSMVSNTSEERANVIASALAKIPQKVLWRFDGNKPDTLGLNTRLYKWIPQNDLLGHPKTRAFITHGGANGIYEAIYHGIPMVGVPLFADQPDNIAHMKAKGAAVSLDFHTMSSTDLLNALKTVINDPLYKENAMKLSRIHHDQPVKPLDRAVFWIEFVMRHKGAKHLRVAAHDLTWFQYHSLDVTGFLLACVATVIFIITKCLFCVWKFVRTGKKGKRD

[9] = tested on: Liver microsome; assay: Drug metabolism in human liver microsomes assessed as N-glucuronide-triclocarban formation incubated for 5 mins prior to UDPGA addition measured after 30 mins by LC-UV-ESI-MS/MS analysis; assay type: ADME; conditions: 0.5 h; procedure, shortened: as §2
[10] = tested on: Liver microsome; assay: Intrinsic clearance in Sprague-Dawley rat liver microsomes after 30 mins by LC-ESI-MS analysis; assay type: ADME; conditions: 0.5 h
Procedure, shortened: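 2'-OH-TCC at 0.2, 0.5, 1, 2, 3, 5, 10 and 50 µM incubated with liver microsomes (alamethicin, MgCl2, saccharolactone, UDPGA; 37 °C), sampled at 5, 10, 15 and 30 min. Samples ≥5 µM diluted 1:9 in ACN; LC-ESI-MS. KM and vmax fitted from rate vs concentration; intrinsic clearance derived from these; mean and SD of three.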

| CLH [10] [µL/min/mg] | SMILES | Drug metabolism [1] | Drug metabolism [2] | Drug metabolism [3] | Drug metabolism [4] | Drug metabolism [5] | Drug metabolism [6] | Drug metabolism [7] | Drug metabolism [8] | Drug metabolism [9] |
| --- | --- | --- | --- | --- | --- | --- | --- | --- | --- | --- |
| – | O=C(Nc1ccc(Cl)cc1)Nc1ccc(Cl)c(Cl)c1 [TRICLOCARBAN] | metabolite_not_detected | metabolite_detected | metabolite_not_detected | metabolite_not_detected | metabolite_not_detected | metabolite_not_detected | metabolite_not_detected | metabolite_not_detected | metabolite_detected |
| 2860 | O=C(Nc1ccc(Cl)c(Cl)c1)Nc1ccc(Cl)cc1O | – | – | – | – | – | – | – | – | – |
